# Test results: ChEMBL document CHEMBL4043093, “2-Oxo-3, 4-dihydropyrimido[4, 5-d]pyrimidinyl derivatives as new irreversible pan fibroblast growth factor receptor (FGFR) inhibitors” (Eur J Med Chem, 2017)
# Tests used:
# Homo sapiens = species: Homo sapiens; assay: Inhibition of human partial length FLT3 ITD/F691L double mutant expressed in Escherichia coli BL21 assessed as residual activity at 1000 nM after 30 mins by Kinomescan method relative to control
# Outline: (§1)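 KINOMEscan binding panel of 456 kinases, with the test compound at a single concentration of 1 µM. Read-out is Percent Control.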
# [1] = target: Mitogen-activated protein kinase 9 (Homo sapiens) (UniProt P45984); assay: Inhibition of wild-type human full length JNK2 (M1 to Q382 residues) expressed in HEK293 cells assessed as residual activity at 1000 nM after 30 mins by Kinomescan method relative to control; format: cell-based
# Outline: (§2)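 Single-concentration screen at 1 µM across a 456-kinase KINOMEscan panel. The read-out is Percent Control for each kinase.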
# [2] = target: Mitogen-activated protein kinase 3 (Homo sapiens) (UniProt P27361); assay: Inhibition of wild-type human full length ERK1 (M1 to P379 residues) expressed in Escherichia coli BL21 assessed as residual activity at 1000 nM after 30 mins by Kinomescan method relative to control; outline: as §2
# Mitogen-activated protein kinase 3 (Homo sapiens), sequence (P27361 whole entry, the tested form may be a part): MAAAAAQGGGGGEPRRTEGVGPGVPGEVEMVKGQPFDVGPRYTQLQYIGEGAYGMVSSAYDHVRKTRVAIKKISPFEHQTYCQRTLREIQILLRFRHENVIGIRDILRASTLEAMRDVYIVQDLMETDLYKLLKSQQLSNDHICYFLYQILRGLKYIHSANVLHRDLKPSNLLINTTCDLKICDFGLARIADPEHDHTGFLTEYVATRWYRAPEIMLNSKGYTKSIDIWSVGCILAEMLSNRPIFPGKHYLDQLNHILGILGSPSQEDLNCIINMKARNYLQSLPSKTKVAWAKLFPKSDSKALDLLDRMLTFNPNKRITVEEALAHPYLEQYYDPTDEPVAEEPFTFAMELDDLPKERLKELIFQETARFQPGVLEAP
# [3] = target: Serine/threonine-protein kinase 32C (Homo sapiens) (UniProt Q86UX6); assay: Inhibition of wild-type human partial length YANK3 (M68 to G486 residues) expressed in Escherichia coli BL21 assessed as residual activity at 1000 nM after 30 mins by Kinomescan method relative to control
# [4] = target: SRSF protein kinase 2 (Homo sapiens) (UniProt P78362); assay: Inhibition of wild-type human full length SRPK2 (M1 to S686 residues) expressed in Escherichia coli BL21 assessed as residual activity at 1000 nM after 30 mins by Kinomescan method relative to control
# SRSF protein kinase 2 (Homo sapiens), sequence (P78362 whole entry, looked up, the tested form may be a part): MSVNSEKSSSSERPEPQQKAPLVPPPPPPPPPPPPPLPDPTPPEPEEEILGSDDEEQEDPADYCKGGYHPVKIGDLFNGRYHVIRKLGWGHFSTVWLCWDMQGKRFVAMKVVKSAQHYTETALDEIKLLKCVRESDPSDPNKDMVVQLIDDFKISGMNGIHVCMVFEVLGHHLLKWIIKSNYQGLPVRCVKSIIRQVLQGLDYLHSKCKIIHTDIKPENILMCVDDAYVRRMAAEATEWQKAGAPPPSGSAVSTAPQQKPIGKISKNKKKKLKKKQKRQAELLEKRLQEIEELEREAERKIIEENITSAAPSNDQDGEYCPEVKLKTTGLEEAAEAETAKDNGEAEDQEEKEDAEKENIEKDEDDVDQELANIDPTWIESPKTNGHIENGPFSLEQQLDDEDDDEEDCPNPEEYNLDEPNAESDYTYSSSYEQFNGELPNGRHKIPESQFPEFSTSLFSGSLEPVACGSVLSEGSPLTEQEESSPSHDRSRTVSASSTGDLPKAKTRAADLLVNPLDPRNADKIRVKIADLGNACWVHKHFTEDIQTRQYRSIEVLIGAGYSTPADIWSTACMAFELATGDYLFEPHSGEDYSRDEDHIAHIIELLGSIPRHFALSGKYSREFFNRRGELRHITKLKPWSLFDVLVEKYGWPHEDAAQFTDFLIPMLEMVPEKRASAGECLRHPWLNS
# [5] = target: Homeodomain-interacting protein kinase 3 (Homo sapiens) (UniProt Q9H422); assay: Inhibition of wild-type human partial length HIPK3 (M153 to N562 residues) expressed in HEK293 cells assessed as residual activity at 1000 nM after 30 mins by Kinomescan method relative to control; format: cell-based
# [6] = target: Tyrosine-protein kinase JAK2 (Homo sapiens) (UniProt O60674); assay: Inhibition of wild-type human partial length JAK2 JH1 catalytic domain (A829 to G1132 residues) expressed in HEK293 cells assessed as residual activity at 1000 nM after 30 mins by Kinomescan method relative to control; format: cell-based
# [7] = target: Serine/threonine-protein kinase haspin (Homo sapiens) (UniProt Q8TF76); assay: Inhibition of wild-type human partial length HASPIN (I452 to K798 residues) expressed in HEK293 cells assessed as residual activity at 1000 nM after 30 mins by Kinomescan method relative to control; format: cell-based
# [8] = tested on: Leucine-rich repeat serine/threonine-protein kinase 2 (Homo sapiens), Q5S007 [G2019S]; assay: Inhibition of human partial length LRRK2 G2019S mutant (H970 to E2527 residues) expressed in HEK293 cells assessed as residual activity at 1000 nM after 30 mins by Kinomescan method relative to control; format: cell-based; outline: as §1
# [9] = target: Ankyrin repeat and protein kinase domain-containing protein 1 (Homo sapiens) (UniProt Q8NFD2); assay: Inhibition of wild-type human partial length ANKK1 (M1 to A305 residues) expressed in HEK293 cells assessed as residual activity at 1000 nM after 30 mins by Kinomescan method relative to control; format: cell-based
# [10] = target: Calcium/calmodulin-dependent protein kinase type 1 (Homo sapiens) (UniProt Q14012); assay: Inhibition of wild-type human full length CAMK1 (M1 to L370 residues) expressed in Escherichia coli BL21 assessed as residual activity at 1000 nM after 30 mins by Kinomescan method relative to control
# Outline: (§3)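 Single-point screen at a fixed 1 µM, run within a 456-kinase DiscoveRx KINOMEscan panel. Each kinase's read-out is Percent Control, i.e. signal relative to a control without compound. Hits were scored by a Percent Control < 35 cut-off, and an S(35) selectivity score was calculated across the non-mutant kinases.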
# [11] = target: BDNF/NT-3 growth factors receptor (Homo sapiens) (UniProt Q16620); assay: Inhibition of wild-type human partial length TRKB (Q547 to G838 residues) expressed in HEK293 cells assessed as residual activity at 1000 nM after 30 mins by Kinomescan method relative to control; format: cell-based
# [12] = target: Phosphatidylinositol 3-kinase C2 domain-containing subunit gamma (Homo sapiens) (UniProt O75747); assay: Inhibition of wild-type human partial length PIK3C2G (M1 to I1446 residues) expressed in HEK293 cells assessed as residual activity at 1000 nM after 30 mins by Kinomescan method relative to control; format: cell-based
# [13] = tested on: Phosphatidylinositol 4,5-bisphosphate 3-kinase catalytic subunit alpha isoform (Homo sapiens), P42336 [I800L]; assay: Inhibition of human partial length PIK3CA I800L mutant (R108 to N1068 residues) expressed in HEK293 cells assessed as residual activity at 1000 nM after 30 mins by Kinomescan method relative to control; format: cell-based; outline: as §3
# Phosphatidylinositol 4,5-bisphosphate 3-kinase catalytic subunit alpha isoform (Homo sapiens), P42336 [I800L], sequence (P42336 whole entry I800L, the tested form may be a part, canonical isoform): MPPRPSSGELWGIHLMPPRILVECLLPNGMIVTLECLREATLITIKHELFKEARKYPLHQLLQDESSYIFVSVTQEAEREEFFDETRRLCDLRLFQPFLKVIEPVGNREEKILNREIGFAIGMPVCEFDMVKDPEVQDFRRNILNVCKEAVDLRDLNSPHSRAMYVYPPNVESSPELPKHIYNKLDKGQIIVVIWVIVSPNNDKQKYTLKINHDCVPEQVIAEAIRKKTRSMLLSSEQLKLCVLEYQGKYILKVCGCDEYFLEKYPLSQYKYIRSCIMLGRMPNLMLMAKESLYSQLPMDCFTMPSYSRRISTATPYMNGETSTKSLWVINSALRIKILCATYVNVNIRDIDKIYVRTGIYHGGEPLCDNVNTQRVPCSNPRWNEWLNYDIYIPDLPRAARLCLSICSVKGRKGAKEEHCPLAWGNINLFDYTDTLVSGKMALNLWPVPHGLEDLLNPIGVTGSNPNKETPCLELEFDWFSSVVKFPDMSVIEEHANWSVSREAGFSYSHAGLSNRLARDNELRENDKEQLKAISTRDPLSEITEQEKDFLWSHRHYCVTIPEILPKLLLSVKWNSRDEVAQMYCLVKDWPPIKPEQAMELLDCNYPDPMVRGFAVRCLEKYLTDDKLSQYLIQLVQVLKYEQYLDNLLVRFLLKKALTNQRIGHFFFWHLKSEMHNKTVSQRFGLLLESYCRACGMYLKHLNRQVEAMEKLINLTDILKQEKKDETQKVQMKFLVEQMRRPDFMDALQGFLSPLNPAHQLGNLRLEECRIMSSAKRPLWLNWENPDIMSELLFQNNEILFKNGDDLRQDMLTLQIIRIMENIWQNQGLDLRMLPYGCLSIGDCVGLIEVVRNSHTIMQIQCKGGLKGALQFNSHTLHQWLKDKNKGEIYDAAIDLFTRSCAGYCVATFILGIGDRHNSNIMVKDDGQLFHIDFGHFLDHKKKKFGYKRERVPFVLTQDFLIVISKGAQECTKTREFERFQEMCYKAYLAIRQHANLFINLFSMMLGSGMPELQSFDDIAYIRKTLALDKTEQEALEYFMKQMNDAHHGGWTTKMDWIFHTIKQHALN
# [14] = target: Tyrosine-protein kinase receptor Tie-1 (Homo sapiens) (UniProt P35590); assay: Inhibition of wild-type human partial length TIE1 (T819 to A1138 residues) expressed in Escherichia coli BL21 assessed as residual activity at 1000 nM after 30 mins by Kinomescan method relative to control
# [15] = target: Serine/threonine-protein kinase LATS2 (Homo sapiens) (UniProt Q9NRM7); assay: Inhibition of wild-type human partial length LATS2 (Q641 to V1088 residues) expressed in HEK293 cells assessed as residual activity at 1000 nM after 30 mins by Kinomescan method relative to control; format: cell-based
# Serine/threonine-protein kinase LATS2 (Homo sapiens), sequence (Q9NRM7 whole entry, the tested form may be a part): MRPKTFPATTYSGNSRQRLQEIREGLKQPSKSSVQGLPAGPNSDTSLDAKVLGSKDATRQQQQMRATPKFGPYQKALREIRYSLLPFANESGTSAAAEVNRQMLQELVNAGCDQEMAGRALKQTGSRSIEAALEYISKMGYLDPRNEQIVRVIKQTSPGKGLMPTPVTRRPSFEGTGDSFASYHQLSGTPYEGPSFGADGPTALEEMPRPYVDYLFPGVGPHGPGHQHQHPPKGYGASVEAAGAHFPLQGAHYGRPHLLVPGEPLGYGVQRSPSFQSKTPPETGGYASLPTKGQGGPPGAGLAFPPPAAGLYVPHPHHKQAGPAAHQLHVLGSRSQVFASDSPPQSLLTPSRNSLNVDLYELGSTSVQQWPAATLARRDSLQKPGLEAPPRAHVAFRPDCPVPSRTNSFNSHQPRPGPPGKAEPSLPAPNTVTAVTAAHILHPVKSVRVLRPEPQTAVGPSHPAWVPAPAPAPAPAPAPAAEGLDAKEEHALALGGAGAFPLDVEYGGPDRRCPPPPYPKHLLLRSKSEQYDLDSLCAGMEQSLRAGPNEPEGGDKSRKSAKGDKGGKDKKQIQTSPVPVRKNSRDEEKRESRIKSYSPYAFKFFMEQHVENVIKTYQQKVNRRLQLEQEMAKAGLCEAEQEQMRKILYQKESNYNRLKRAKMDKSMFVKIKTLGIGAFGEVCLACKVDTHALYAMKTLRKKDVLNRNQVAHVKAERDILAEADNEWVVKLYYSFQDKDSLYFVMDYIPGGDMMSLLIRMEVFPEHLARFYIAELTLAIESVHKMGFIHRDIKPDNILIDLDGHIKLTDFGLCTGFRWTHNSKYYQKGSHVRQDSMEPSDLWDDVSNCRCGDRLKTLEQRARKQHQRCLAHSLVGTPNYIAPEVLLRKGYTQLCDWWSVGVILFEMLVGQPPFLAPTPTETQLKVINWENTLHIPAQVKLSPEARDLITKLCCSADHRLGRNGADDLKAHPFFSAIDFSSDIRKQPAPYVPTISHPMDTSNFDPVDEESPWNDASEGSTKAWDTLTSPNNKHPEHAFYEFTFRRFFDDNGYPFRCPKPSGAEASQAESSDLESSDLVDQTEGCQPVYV
# [16] = target: Serine/threonine-protein kinase N2 (Homo sapiens) (UniProt Q16513); assay: Inhibition of wild-type human partial length PKN2 (E634 to C984 residues) expressed in Escherichia coli BL21 assessed as residual activity at 1000 nM after 30 mins by Kinomescan method relative to control
# [17] = target: Ephrin type-A receptor 8 (Homo sapiens) (UniProt P29322); assay: Inhibition of wild-type human partial length EPHA8 (Q608 to C920 residues) expressed in Escherichia coli BL21 assessed as residual activity at 1000 nM after 30 mins by Kinomescan method relative to control
# Ephrin type-A receptor 8 (Homo sapiens), sequence (P29322 whole entry, the tested form may be a part): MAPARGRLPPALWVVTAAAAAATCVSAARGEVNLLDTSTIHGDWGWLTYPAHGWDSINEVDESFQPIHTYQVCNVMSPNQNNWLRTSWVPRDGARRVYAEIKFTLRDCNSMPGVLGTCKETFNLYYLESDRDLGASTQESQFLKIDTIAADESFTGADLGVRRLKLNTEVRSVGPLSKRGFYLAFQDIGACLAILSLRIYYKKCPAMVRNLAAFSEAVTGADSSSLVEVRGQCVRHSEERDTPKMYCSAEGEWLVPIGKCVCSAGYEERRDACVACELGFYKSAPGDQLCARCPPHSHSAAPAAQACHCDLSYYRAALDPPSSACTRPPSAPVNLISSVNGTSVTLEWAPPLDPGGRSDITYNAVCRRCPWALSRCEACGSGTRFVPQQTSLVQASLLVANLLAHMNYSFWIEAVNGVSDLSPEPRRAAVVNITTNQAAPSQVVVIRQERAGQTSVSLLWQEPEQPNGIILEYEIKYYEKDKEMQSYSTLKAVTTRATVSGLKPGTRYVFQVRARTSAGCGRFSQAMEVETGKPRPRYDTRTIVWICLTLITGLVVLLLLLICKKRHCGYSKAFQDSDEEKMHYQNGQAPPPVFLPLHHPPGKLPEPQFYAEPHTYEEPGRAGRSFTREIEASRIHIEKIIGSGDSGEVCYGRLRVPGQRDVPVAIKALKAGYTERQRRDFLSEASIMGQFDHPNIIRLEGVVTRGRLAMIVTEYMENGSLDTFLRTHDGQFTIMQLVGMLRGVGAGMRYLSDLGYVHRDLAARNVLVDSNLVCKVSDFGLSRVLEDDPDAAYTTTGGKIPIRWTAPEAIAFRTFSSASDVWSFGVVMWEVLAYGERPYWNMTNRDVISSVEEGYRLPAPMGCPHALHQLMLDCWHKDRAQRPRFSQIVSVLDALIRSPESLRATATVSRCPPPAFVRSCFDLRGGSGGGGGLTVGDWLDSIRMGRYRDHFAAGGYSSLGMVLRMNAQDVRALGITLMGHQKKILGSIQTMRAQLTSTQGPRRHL
# [18] = target: Ephrin type-A receptor 6 (Homo sapiens) (UniProt Q9UF33); assay: Inhibition of wild-type human partial length EPHA6 (Y700 to E1046 residues) expressed in Escherichia coli BL21 assessed as residual activity at 1000 nM after 30 mins by Kinomescan method relative to control
# [19] = target: Mitogen-activated protein kinase kinase kinase kinase 1 (Homo sapiens) (UniProt Q92918); assay: Inhibition of wild-type human full length HPK1 (M1 to R799 residues) expressed in Escherichia coli BL21 assessed as residual activity at 1000 nM after 30 mins by Kinomescan method relative to control; outline: as §2
# Mitogen-activated protein kinase kinase kinase kinase 1 (Homo sapiens), sequence (Q92918 whole entry, looked up, the tested form may be a part, canonical isoform): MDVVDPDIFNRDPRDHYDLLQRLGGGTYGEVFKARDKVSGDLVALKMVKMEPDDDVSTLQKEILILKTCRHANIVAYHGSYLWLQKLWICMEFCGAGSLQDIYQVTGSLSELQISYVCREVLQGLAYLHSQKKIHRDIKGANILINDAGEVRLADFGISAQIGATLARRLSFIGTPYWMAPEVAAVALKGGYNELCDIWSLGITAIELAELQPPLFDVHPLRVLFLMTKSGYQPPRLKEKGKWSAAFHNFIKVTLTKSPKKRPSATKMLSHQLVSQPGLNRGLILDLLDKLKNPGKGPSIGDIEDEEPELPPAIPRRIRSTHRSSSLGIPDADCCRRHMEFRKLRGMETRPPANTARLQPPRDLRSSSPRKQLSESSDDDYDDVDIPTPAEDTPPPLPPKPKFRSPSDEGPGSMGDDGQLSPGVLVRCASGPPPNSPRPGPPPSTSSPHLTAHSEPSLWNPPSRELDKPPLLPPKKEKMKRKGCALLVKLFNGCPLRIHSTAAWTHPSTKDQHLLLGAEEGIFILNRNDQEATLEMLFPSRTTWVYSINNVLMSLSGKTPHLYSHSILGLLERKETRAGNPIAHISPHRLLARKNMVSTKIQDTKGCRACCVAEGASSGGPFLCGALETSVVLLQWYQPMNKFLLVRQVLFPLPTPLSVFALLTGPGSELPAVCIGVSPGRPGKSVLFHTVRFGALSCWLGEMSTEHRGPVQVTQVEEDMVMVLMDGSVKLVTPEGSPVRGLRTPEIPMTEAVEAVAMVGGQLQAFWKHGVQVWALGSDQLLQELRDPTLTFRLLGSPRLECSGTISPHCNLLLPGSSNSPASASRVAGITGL
# [20] = target: Phosphatidylinositol 4,5-bisphosphate 3-kinase catalytic subunit beta isoform (Homo sapiens) (UniProt P42338); assay: Inhibition of wild-type human partial length PIK3CB (P118 to S1070 residues) expressed in HEK293 cells assessed as residual activity at 1000 nM after 30 mins by Kinomescan method relative to control; format: cell-based
compound,measurement,setting,value
COc1cc(OC)c(Cl)c(N2Cc3cnc(Nc4ccc(F)cc4)nc3N(C3CCN(C(=O)/C=C/CN(C)C)CC3)C2=O)c1Cl,Activity,Homo sapiens,90%
same,Activity,[1],92%
same,Activity,[2],100%
same,Activity,[3],90%
same,Activity,[4],91%
same,Activity,[5],100%
same,Activity,[6],100%
same,Activity,[7],61%
same,Activity,[8],98%
same,Activity,[9],96%
same,Activity,[10],100%
same,Activity,[11],54%
same,Activity,[12],95%
same,Activity,[13],83%
same,Activity,[14],19%
same,Activity,[15],100%
same,Activity,[16],91%
same,Activity,[17],100%
same,Activity,[18],100%
same,Activity,[19],32%
same,Activity,[20],100%
